Measurements from ChEMBL document CHEMBL4673214, “Synthesis and antibacterial bioactivities of cationic deacetyl linezolid amphiphiles” (Eur J Med Chem, 2018).
Active and inactive are the calls of the source. The rule behind the calls is not given here.

Columns and labels:
Cell membrane [1] = experiment: Induction of cytoplasmic membrane depolarization in Staphylococcus aureus ATCC 29213 at 20 ug/ml measured for 12 mins by DiSC35 dye-based fluorescence assay; assay type: subcellular; conditions: dose 20.0 µg/ml
Method in brief: (§1)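 Mid-log bacteria were washed and resuspended at ~10^8 CFU/mL: S. aureus in PBS, E. coli in 5 mM HEPES/5 mM glucose/100 mM KCl (1:1:1). Cells were loaded with diSC35 (10 µM stock) for 30 min (S. aureus) or 40 min (E. coli, plus EDTA). Fluorescence (ex 622/em 670 nm) was read for an 8 min baseline, then every 2 min for 12 min after compound at 20 µg/mL final. Water served as control.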

Cell membrane [2] = experiment: Induction of cytoplasmic membrane depolarization in Escherichia coli ATCC 25922 at 20 ug/ml measured for 12 mins by DiSC35 dye-based fluorescence assay; assay type: subcellular; conditions: dose 20.0 µg/ml; method in brief: as §1
Cell membrane [3] = experiment: Induction of outer membrane permeabilization in Escherichia coli ATCC 25922 at 20 ug/ml measured for 12 mins by NPN dye based fluorescence assay; conditions: dose 20.0 µg/ml
Method in brief: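 Mid-log E. coli in HEPES/glucose/KCl at ~10^8 CFU/mL was preincubated 40 min with N-phenylnaphthylamine (10 µM stock). Fluorescence (ex 350/em 420 nm) was read for an 8 min baseline, then every 2 min for 12 min after compound at 20 µg/mL final. Water served as control.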

Cell membrane [4] = experiment: Induction of inner membrane permeabilization in Escherichia coli ATCC 25922 at 20 ug/ml measured for 12 mins by propidium iodide staining based fluorescence microscopic analysis; conditions: dose 20.0 µg/ml
Method in brief: (§2)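 Mid-log bacteria were washed and resuspended at ~10^8 CFU/mL and preincubated with propidium iodide (10 µM stock) for 30 min (S. aureus) or 40 min (E. coli). Fluorescence (ex 535/em 617 nm) was read on a plate for an 8 min baseline, then every 2 min for 12 min after compound at 20 µg/mL final. Water served as control.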

Cell membrane [5] = experiment: Induction of inner membrane permeabilization in Staphylococcus aureus ATCC 29213 at 20 ug/ml measured for 12 mins by propidium iodide staining based fluorescence microscopic analysis; conditions: dose 20.0 µg/ml; method in brief: as §2
Escherichia coli [6] = experiment: Antibiofilm activity against Escherichia coli ATCC 25922 assessed as inhibition of biofilm formation incubated for 24 hrs by crystal violet staining assay; assay type: functional
Method in brief: (§3)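 Twofold serial dilutions in MHB received 1:1000-diluted exponential-phase bacteria and were incubated 24 h at 37 °C. Wells were rinsed, stained with 0.1% crystal violet for 10 min and dissolved in ethanol, and OD540 was read. MBIC80 was the concentration inhibiting 80% of biofilm formation versus untreated wells, taken from dose-response curves.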

Staphylococcus aureus [7] = experiment: Antibiofilm activity against Staphylococcus aureus ATCC 29213 assessed as inhibition of biofilm formation incubated for 24 hrs by crystal violet staining assay; assay type: functional; method in brief: as §3
Escherichia coli [8] = experiment: Antibiofilm activity against 24 hrs preformed biofilm of Escherichia coli ATCC 25922 assessed as eradication of preformed biofilm incubated for 24 hrs by crystal violet staining assay; assay type: functional
Staphylococcus aureus [9] = experiment: Antibiofilm activity against 24 hrs preformed biofilm of Staphylococcus aureus ATCC 29213 assessed as eradication of preformed biofilm incubated for 24 hrs by crystal violet staining assay; assay type: functional
[10] = Hemolytic activity in sheep RBC incubated for 1 hr; assay type: ADME, cell-based, Ovis aries, Erythrocyte; conditions: sheep red blood cells (erythrocytes)
Method in brief: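 Sheep RBCs were resuspended at 5% in PBS and mixed 3:1 with serial dilutions (2560 to 5 µg/mL, pre-mixing levels), then incubated 1 h at 37 °C. After centrifugation, supernatant A540 was read. Hemolysis % was calculated as (A−A0)/(Atotal−A0)×100, with untreated RBCs as 0% and 0.1% Triton X-100 as total lysis.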

Enterobacteriaceae [11] = experiment: Antibacterial activity against NDM1 producing carbapenem-resistant Enterobacteriaceae clinical isolate 10 assessed as reduction in bacterial growth incubated for 16 to 20 hrs by CLSI-based broth microdilution method; assay type: functional; conditions: time 16-20 hrs
Method in brief: (§4)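 Clinical isolates tested by broth microdilution in cation-adjusted Mueller-Hinton broth. Cultures grown 4-6 h (~10^8 CFU/mL) were diluted to ~10^6 CFU/mL and mixed 1:1 with compound serial dilutions made from 256 down to 0.5 µg/mL (pre-mixing). Plates held at 37 °C for 16-20 h, then read for growth. Each concentration run in duplicate, whole experiment at least twice.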

Enterobacteriaceae [12] = experiment: Antibacterial activity against NDM1 producing carbapenem-resistant Enterobacteriaceae clinical isolate 8 assessed as reduction in bacterial growth incubated for 16 to 20 hrs by CLSI-based broth microdilution method; assay type: functional; conditions: time 16-20 hrs; method in brief: as §4
Enterobacteriaceae [13] = experiment: Antibacterial activity against NDM1 producing carbapenem-resistant Enterobacteriaceae clinical isolate 7 assessed as reduction in bacterial growth incubated for 16 to 20 hrs by CLSI-based broth microdilution method; assay type: functional; conditions: time 16-20 hrs; method in brief: as §4
Enterobacteriaceae [14] = experiment: Antibacterial activity against NDM1 producing carbapenem-resistant Enterobacteriaceae clinical isolate 6 assessed as reduction in bacterial growth incubated for 16 to 20 hrs by CLSI-based broth microdilution method; assay type: functional; conditions: time 16-20 hrs; method in brief: as §4
Enterobacteriaceae [15] = experiment: Antibacterial activity against NDM1 producing carbapenem-resistant Enterobacteriaceae clinical isolate 5 assessed as reduction in bacterial growth incubated for 16 to 20 hrs by CLSI-based broth microdilution method; assay type: functional; conditions: time 16-20 hrs; method in brief: as §4
Enterobacteriaceae [16] = experiment: Antibacterial activity against NDM1 producing carbapenem-resistant Enterobacteriaceae clinical isolate 4 assessed as reduction in bacterial growth incubated for 16 to 20 hrs by CLSI-based broth microdilution method; assay type: functional; conditions: time 16-20 hrs; method in brief: as §4
Enterobacteriaceae [17] = experiment: Antibacterial activity against NDM1 producing carbapenem-resistant Enterobacteriaceae clinical isolate 3 assessed as reduction in bacterial growth incubated for 16 to 20 hrs by CLSI-based broth microdilution method; assay type: functional; conditions: time 16-20 hrs; method in brief: as §4
Enterobacteriaceae [18] = experiment: Antibacterial activity against NDM1 producing carbapenem-resistant Enterobacteriaceae clinical isolate 2 assessed as reduction in bacterial growth incubated for 16 to 20 hrs by CLSI-based broth microdilution method; assay type: functional; conditions: time 16-20 hrs; method in brief: as §4
Enterobacteriaceae [19] = experiment: Antibacterial activity against NDM1 producing carbapenem-resistant Enterobacteriaceae clinical isolate 1 assessed as reduction in bacterial growth incubated for 16 to 20 hrs by CLSI-based broth microdilution method; assay type: functional; conditions: time 16-20 hrs; method in brief: as §4
Klebsiella pneumoniae [20] = experiment: Antibacterial activity against carbapenem-resistant Klebsiella pneumoniae clinical isolate 10 assessed as reduction in bacterial growth incubated for 16 to 20 hrs by CLSI-based broth microdilution method; assay type: functional; conditions: time 16-20 hrs; method in brief: as §4
Klebsiella pneumoniae [21] = experiment: Antibacterial activity against carbapenem-resistant Klebsiella pneumoniae clinical isolate 9 assessed as reduction in bacterial growth incubated for 16 to 20 hrs by CLSI-based broth microdilution method; assay type: functional; conditions: time 16-20 hrs; method in brief: as §4
Klebsiella pneumoniae [22] = experiment: Antibacterial activity against carbapenem-resistant Klebsiella pneumoniae clinical isolate 8 assessed as reduction in bacterial growth incubated for 16 to 20 hrs by CLSI-based broth microdilution method; assay type: functional; conditions: time 16-20 hrs; method in brief: as §4
Klebsiella pneumoniae [23] = experiment: Antibacterial activity against carbapenem-resistant Klebsiella pneumoniae clinical isolate 7 assessed as reduction in bacterial growth incubated for 16 to 20 hrs by CLSI-based broth microdilution method; assay type: functional; conditions: time 16-20 hrs; method in brief: as §4
Klebsiella pneumoniae [24] = experiment: Antibacterial activity against carbapenem-resistant Klebsiella pneumoniae clinical isolate 6 assessed as reduction in bacterial growth incubated for 16 to 20 hrs by CLSI-based broth microdilution method; assay type: functional; conditions: time 16-20 hrs; method in brief: as §4
Klebsiella pneumoniae [25] = experiment: Antibacterial activity against carbapenem-resistant Klebsiella pneumoniae clinical isolate 5 assessed as reduction in bacterial growth incubated for 16 to 20 hrs by CLSI-based broth microdilution method; assay type: functional; conditions: time 16-20 hrs; method in brief: as §4
Klebsiella pneumoniae [26] = experiment: Antibacterial activity against carbapenem-resistant Klebsiella pneumoniae clinical isolate 4 assessed as reduction in bacterial growth incubated for 16 to 20 hrs by CLSI-based broth microdilution method; assay type: functional; conditions: time 16-20 hrs; method in brief: as §4
Klebsiella pneumoniae [27] = experiment: Antibacterial activity against carbapenem-resistant Klebsiella pneumoniae clinical isolate 3 assessed as reduction in bacterial growth incubated for 16 to 20 hrs by CLSI-based broth microdilution method; assay type: functional; conditions: time 16-20 hrs; method in brief: as §4
Klebsiella pneumoniae [28] = experiment: Antibacterial activity against carbapenem-resistant Klebsiella pneumoniae clinical isolate 2 assessed as reduction in bacterial growth incubated for 16 to 20 hrs by CLSI-based broth microdilution method; assay type: functional; conditions: time 16-20 hrs; method in brief: as §4
Enterobacteriaceae [29] = experiment: Antibacterial activity against NDM1 producing carbapenem-resistant Enterobacteriaceae clinical isolate 9 assessed as reduction in bacterial growth incubated for 16 to 20 hrs by CLSI-based broth microdilution method; assay type: functional; conditions: time 16-20 hrs; method in brief: as §4
Salmonella enterica = experiment: Antibacterial activity against Salmonella enterica ATCC 8387 assessed as reduction in bacterial growth incubated for 16 to 20 hrs by CLSI-based broth microdilution method; assay type: functional; conditions: time 16-20 hrs
Method in brief: (§5)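 Broth microdilution following CLSI, in cation-adjusted Mueller-Hinton broth. Inoculum from a 4-6 h culture (~10^8 CFU/mL), diluted to ~10^6 CFU/mL. Water stocks were serially diluted in MHB (256 to 0.5 µg/mL) and mixed 1:1 with the inoculum. Plates ran 16-20 h at 37 °C. MIC was read visually. Each concentration was tested in duplicate, and the experiment was repeated at least twice.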

Escherichia coli [30] = experiment: Antibacterial activity against Escherichia coli ATCC 25922 assessed as reduction in bacterial growth incubated 16 to 20 hrs by CLSI-based broth microdilution method; assay type: functional; conditions: time 16-20 hrs; method in brief: as §5
Klebsiella pneumoniae [31] = experiment: Antibacterial activity against carbapenem-resistant Klebsiella pneumoniae clinical isolate 1 assessed as reduction in bacterial growth incubated for 16 to 20 hrs by CLSI-based broth microdilution method; assay type: functional; conditions: time 16-20 hrs; method in brief: as §4

SMILES: CC(=O)NC[C@H]1CN(c2ccc(N3CCOCC3)c(F)c2)C(=O)O1 [LINEZOLID]
- Activity (Cell membrane [1]): inactive
- Activity (Cell membrane [2]): inactive
- Activity (Cell membrane [3]): inactive
- Activity (Cell membrane [4]): inactive
- Activity (Cell membrane [5]): inactive
- MBIC80 (Escherichia coli [6]): >128 µg/mL
- MBIC90 (Escherichia coli [6]): >128 µg/mL
- MBIC80 (Staphylococcus aureus [7]): 26.8 µg/mL
- MBIC90 (Staphylococcus aureus [7]): 36.1 µg/mL
- MBEC (Escherichia coli [8]): >128 µg/mL
- MBEC80 (Escherichia coli [8]): >128 µg/mL
- MBEC90 (Escherichia coli [8]): >128 µg/mL
- MBEC (Staphylococcus aureus [9]): >128 µg/mL
- MBEC80 (Staphylococcus aureus [9]): >128 µg/mL
- MBEC90 (Staphylococcus aureus [9]): >128 µg/mL
- HC50 at 1 h [10]: 550 µg/mL
- MIC (Enterobacteriaceae [11]): > 64 µg/mL
- MIC (Enterobacteriaceae [12]): > 64 µg/mL
- MIC (Enterobacteriaceae [13]): > 64 µg/mL
- MIC (Enterobacteriaceae [14]): > 64 µg/mL
- MIC (Enterobacteriaceae [15]): > 64 µg/mL
- MIC (Enterobacteriaceae [16]): > 64 µg/mL
- MIC (Enterobacteriaceae [17]): > 64 µg/mL
- MIC (Enterobacteriaceae [18]): > 64 µg/mL
- MIC (Enterobacteriaceae [19]): > 64 µg/mL
- MIC (Klebsiella pneumoniae [20]): > 64 µg/mL
- MIC (Klebsiella pneumoniae [21]): > 64 µg/mL
- MIC (Klebsiella pneumoniae [22]): > 64 µg/mL
- MIC (Klebsiella pneumoniae [23]): > 64 µg/mL
- MIC (Klebsiella pneumoniae [24]): > 64 µg/mL
- MIC (Klebsiella pneumoniae [25]): > 64 µg/mL
- MIC (Klebsiella pneumoniae [26]): > 64 µg/mL
- MIC (Klebsiella pneumoniae [27]): > 64 µg/mL
- MIC (Klebsiella pneumoniae [28]): > 64 µg/mL
- MIC (Enterobacteriaceae [29]): > 64 µg/mL
- MIC (Salmonella enterica): > 64 µg/mL
- MIC (Escherichia coli [30]): > 64 µg/mL
- MIC (Klebsiella pneumoniae [31]): > 64 µg/mL
